“And” between values parts separate entries of the source, which are not always exact repeats. Equal values may be shown once. “Also recorded” adds a separate entry of the source. Each block holds one substance with its values, some of them ahead of it.
What was measured:
[1] = Size-exclusion chromatography, oligomeric states; format: physicochemical
How it was run: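 HPLC gel filtration of amylose-purified MBP-fused NOX5 dehydrogenase domain, run against CaM and BSA references. Column equilibrated in Tris pH 7.5 (50 mM per figure legends, 20 mM per methods) with 0.2 M NaCl (0.2–0.5 M range), plus 2 mM Ca²⁺ or 1 mM EDTA. Runs at 1.0 mL/min with 280 nm detection. 2 M urea added to partially dissociate oligomers. Species assigned by elution time.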

[2] = test system: Nox5; conditions: peptide from the scaffold domain of Cav-1; ref [13]; cited from earlier work
[3] = test system: nitric oxide synthase; conditions: Cav-1p residues 82–101; ref [26]; cited from earlier work
[4] = test system: CaM; assay: CaM interaction by size-exclusion chromatography; format: binding; conditions: D-CMBD with CaM; for Complex with CaM in SEC, Ca^2+: 0.2 M NaCl, 2 mM Ca^2+
How it was run: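 HPLC size-exclusion used a Shodex KW802.5 column at 1.0 mL/min with 280 nm detection. Buffer was Tris, pH 7.5, with 0.2 M NaCl (range 0.2–0.5 M) plus 2 mM Ca²⁺ or 1 mM EDTA. Samples were filtered through 0.45 μm. MBP-DH constructs, alone or mixed with CaM or Dansyl-CaM, were compared with BSA. Collected fractions were assayed for Dansyl fluorescence.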

[5] = test system: CaM; assay: CaM/D-CMBD binding by Dansyl fluorescence
How it was run: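 N-terminally Dansyl-labelled Nox5β CMBD peptide (residues 671–689) was titrated with CaM at room temperature. Excitation was 335 nm, with 2/5 nm slits. Buffer was 50 mM Tris, pH 7.5, with 2 mM Ca²⁺ or 1 mM EDTA. Emission maxima and intensity changes were recorded and fitted following earlier work. Values are mean ± SD of at least three runs.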

[6] = test system: D-CaM; assay: CMBD binding to Ca^2+-D-CaM by fluorescence; conditions: CMBD added to 2 μM D-CaM, 50 mM Tris, 2 mM Ca^2+, pH 7.5
How it was run: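 D-CaM (Dansyl-labelled calmodulin) was excited at 335 nm, with excitation and emission slits of 2 and 5 nm, on a temperature-controlled fluorometer. Emission spectra were followed during titration with MBP-fused Nox5 dehydrogenase (DH) constructs or CMBD peptide. Buffer was 50 mM Tris, pH 7.5, with 2 mM Ca²⁺. Fits of intensity changes followed earlier work. Each measurement was done at least three times using 2–3 protein batches.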

[7] = test system: CaM; assay: CaM/CMBD binding by isothermal titration calorimetry
How it was run: (§1)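 ITC was run on a VP-ITC at 25 °C in 50 mM Tris, 2 mM Ca²⁺, pH 7.5, with 0.15–0.25 M NaCl added for salt studies. Injections were 5 or 10 μL over 10 or 20 s, spaced 120 s. Heat of dilution (titrant into buffer) was subtracted. Data were fitted with a one-set-of-sites model. Back-titration used 250 μM CaM into 40 μM CMBD. Values are mean ± SD.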

[8] = test system: CCaM; assay: CMBD/CCaM binding by isothermal titration calorimetry; conditions: CMBD titrated into CCaM; 50 mM Tris, pH 7.5, 2 mM Ca^2+, 25 °C; mean ± SD
How it was run: as §1

[9] = test system: CaM; assay: CaM/CMBD binding by Trp fluorescence
[10] = test system: NCaM; assay: CMBD/NCaM binding by isothermal titration calorimetry; conditions: CMBD titrated into NCaM; 50 mM Tris, pH 7.5, 2 mM Ca^2+, 25 °C; mean ± SD
How it was run: as §1

[11] = test system: CaM; conditions: titration curve inflection point; ref [18]; cited from earlier work
[12] = test system: CaM; conditions: Ca^2+-CaM; ref [11]; cited from earlier work
[13] = test system: CaM; conditions: ref [17]; cited from earlier work
[14] = test system: CaM; assay: CaM/CMBD binding by Trp fluorescence anisotropy; conditions: Ca^2+
How it was run: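 Trp anisotropy of 1 μM CMBD peptide (residues 671–689) was recorded during CaM titration. Excitation was 280 or 295 nm, and excitation and emission slits were both 10 nm, with polarizers. Buffer was 50 mM Tris, pH 7.5, 2 mM Ca²⁺, at room temperature. Anisotropy values were fitted following earlier work. Values are mean ± SD of at least three runs.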

Substance: Bovine serum albumin (BSA): Bovine serum albumin, SEC standard [reference compound]
SEC elution time, BSA monomer ([1]; 50 mM Tris, pH 7.5, 0.2 M NaCl, 66 kDa): 8.57 min
SEC elution time, BSA dimer ([1]; 50 mM Tris, pH 7.5, 0.2 M NaCl, 132 kDa): 7.76 min
SEC elution time, BSA trimer ([1]; 50 mM Tris, pH 7.5, 0.2 M NaCl, 198 kDa): 7.23 min

Substance: Cav-1P: peptide from the scaffold domain of Cav-1 (residues 82–101) (DGIWKASFTTFTVTKYWFYR; UniProt Q03135 82-101, looked up, fragment)
Effect on Nox5's superoxide-generating activity [2]: inhibit the Nox5's superoxide-generating activity
Effect on NO production [3]: inhibits the NO production

Substance: hemoglobin [reference compound]
SEC elution time, reference protein ([1]; 0.2 M NaCl, same settings): 9.51 min

SEC elution time, EDTA / apo ([1]; KW802.5 column, 1.0 mL/min, 0.2 M NaCl, 1 mM EDTA, pH 7.5): 25.67 min
SEC elution time, Ca^2+ ([1]; KW802.5 column, 1.0 mL/min, 0.2 M NaCl, 2 mM Ca^2+, pH 7.5): 29.31 min
Stoichiometry n[Peptide]/[Protein], CaM/D-CMBD ([5]; 2 μM D-CMBD titrated with CaM, Dansyl fluorescence, 50 mM Tris, pH 7.5, 2 mM Ca^2+, room temperature, mean ± SD): 2.11 and 2.11 ± 0.11
Dansyl emission maximum, D-CMBD alone ([5]; Ca^2+): 550 nm
Dansyl emission maximum, D-CMBD with CaM ([5]; Ca^2+): 518 nm
Dansyl intensity increase on CaM binding ([5]; Ca^2+): ~8 fold
Binding affinity in the absence of Ca^2+ ([5]; absence of Ca^2+ (EDTA), estimated, diminished in a higher ionic strength): ~10^5 M^-1
Substance: H2NRPDWSKVFQKVAAEKKGKVCOOH [D-CMBD]
Dansyl fluorescence in CaM fraction, absence of Ca^2+ ([4]; 1 mM EDTA): No Dansyl fluorescence was found in the CaM fractions
Complex with CaM in SEC, Ca^2+ [4]: complexed with Ca^2+-CaM when a large excess of CaM was included

nCaM/CMBD, ITC back-titration ([7]; 250 μM CaM into 40 μM CMBD, 25 °C): 0.56
Effect of NaCl on binding ([7]; 0.1 − 0.25 M NaCl): does not change significantly
Stoichiometry n[peptide]/Protein (nCMBD/CaM), ITC CaM/CMBD (back-titration) ([7]; converted from nCaM/CMBD, 250 μM CaM into 40 μM CMBD, 25 °C, mean ± SD): 1.79 and 1.79 ± 0.11
Cooperativity of CMBD binding ([7]; two CMBD peptides on half-domains of CaM): no cooperativity was observed
Binding constant, ITC CMBD/CCaM [8]: (9.50 ± 0.62) x 10^5 M^-1
Equivalents of CaM to saturate binding (intensity) ([9]; 330 nm, Ca^2+): one
Emission maximum, CaM-bound CMBD ([9]; Trp fluorescence upon addition of CaM, Ca^2+): 330 nm
Wavelength shift on CaM binding ([9]; Trp fluorescence, blue shift, Ca^2+): ~20 nm
Binding constant, ITC CMBD/NCaM [10]: (2.42 ± 1.21) x 10^6 M^-1
Molar ratio at saturation (anisotropy) ([14]; 1 μM CMBD with CaM): ~1.2
Trp anisotropy value (r), complexed with CaM (maximum) ([14]; 1 μM CMBD with CaM, emission 352 nm): 0.136
Trp anisotropy value (r), peptide alone ([14]; 1 μM CMBD, emission 352 nm): 0.0405
Substance: H2NRPDWSKVFQKVAAEKKGKVCOOH [CMBD]
Intensity change, CMBD with D-CaM [6]: very small intensity; also recorded: small intensity change
CaM binding in the absence of Ca^2+ (CMBD) ([9]; Trp fluorescence, 50 mM Tris, pH 7.5, 1 mM EDTA): A similar finding using CMBD's Trp fluorescence was found in the absence of Ca^2+; also recorded: non-specific electrostatic interaction which is not biologically significant
Ka, previous estimate [11]: 4e+07 M⁻¹
Stoichiometry, previous estimate [11]: near unity stoichiometry
Complex with CaM in SEC, Ca^2+ [4]: a stable Ca^2+-CaM/CMBD complex was formed in non-equilibrium system
ANS fluorescence decrease of CaM/CMBD [12]: ~3%
Binding mode in crystal structure [13]: each of the two CMBD peptides is bound in the cleft formed in half-domain

Source: paper PMC8777244 (Biochemistry and Biophysics Reports, 2022)
